Type in all cases: cell-based
Experiment [1] deals with murine leukemia cells (L1210). The experiment can be described thus: Antiproliferative. The conditions noted are these: Mus musculus, L1210, 48 h, read-out: IC50 L1210. The method in brief:
(§1)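 Cells in growth medium proliferated with variable concentrations of test compound at 37 °C in a humidified CO2-controlled atmosphere. Incubation was 48 h for L1210 and 96 h for HeLa. Cell number was then counted with a Coulter counter. IC50 was the concentration inhibiting cell proliferation by 50 %.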

The test system of experiment [2] is human T-lymphocyte cells (CEM). The experiment can be described thus: Antiproliferative. The conditions noted are these: 72 h, read-out: IC50 CEM. In outline: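 Human T-lymphocyte CEM cells, suspended in growth medium, were left to proliferate in microtiter wells with varying amounts of test compound at 37 °C in a humidified, CO2-controlled atmosphere. After 72 h, cells were counted with a Coulter counter. IC50 is the concentration that inhibits cell proliferation by 50 %.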

Experiment [3] relates to human cervix carcinoma cells (HeLa). The experiment can be described thus: Antiproliferative. To be noted: 96 h, read-out: IC50 HeLa. In outline: as §1
A further experiment relates to Parainfluenza-3 virus. The experiment is described as follows: Antiviral assay, virus-induced cytopathicity in Vero cells. The conditions noted are these: read-out: IC50 Parainfluenza-3 virus. Background: Damage to the host cells serves as the signal in cytopathic effect assays.
The subject of the next experiment is Reovirus-1. Described as above. To be noted: read-out: IC50 Reovirus-1.
Another experiment relates to Sindbis virus. Described as above. The conditions noted are these: read-out: IC50 Sindbis virus.
Experiment [4] deals with L1210, CEM and HeLa tumor cell lines. The experiment is described as follows: Cytostatic activity stated over the three tumor cell lines together.

Each structure is given as a SMILES string.

As to `CC(=O)OC[C@H]1O[C@@H](NC(=O)NC(=O)COc2ccc(-c3ccccc3)cc2)[C@H](OC(C)=O)[C@@H](OC(C)=O)[C@@H]1OC(C)=O` [Compound 6c, N-2-(Biphenyl-4-yloxy)acetyl-N′-(2,3,4,6-tetra-O-acetyl-β-D-glucopyranosyl)-urea], the IC50 in experiment [1], in experiment [2] and in experiment [3] was over 250 µM in each case.

Turning to `O=c1[nH]cc(F)c(=O)[nH]1` [5-Fluorouracil, reference compound], the IC50 in experiment [1] was 0.33 ± 0.17 µM; in experiment [2] it was 18 ± 5 µM; in experiment [3], 0.54 ± 0.12 µM.

On to `NC(=O)c1ncn([C@@H]2O[C@H](CO)[C@@H](O)[C@H]2O)n1` [Ribavirin], for which the figures for the IC50 with Parainfluenza-3 virus, with Reovirus-1 and in the experiment with Sindbis virus were 250 µM, over 250 µM and over 250 µM, respectively.

For the molecule `O=C(COc1ccc(-c2ccccc2)cc1)NC(=O)N[C@@H]1O[C@H](CO)[C@@H](O)[C@H](O)[C@H]1O` [Compound 7c, N-2-(Biphenyl-4-yloxy)acetyl-N′-(β-D-glucopyranosyl)-urea], the IC50 in experiment [1] is 9 ± 5.9 µM; in experiment [2], 24 ± 1 µM; in experiment [3], 19 ± 3 µM; in experiment [4] (read-out: IC50, cytostatic activity against the three tumor cell lines), 9 to 24 µM. Besides, in experiment [4] (compared with 6-mercaptopurine over L1210, CEM, HeLa), the “cytostatic potential, fold lower than 6-mercaptopurine” value is 5- to 15 fold.

With `O=C(CCCc1ccc2c(c1)CCCC2)NC(=O)N[C@@H]1O[C@H](CO)[C@@H](O)[C@H](O)[C@H]1O` [Compound 7b, N-4-(5,6,7,8-Tetrahydronaphthalen-2-yl)butanoyl-N′-(β-D-glucopyranosyl)-urea], the IC50 in experiment [1], in experiment [2] and in experiment [3] was over 250 µM in each case.

Consider `CC(=O)OC[C@H]1O[C@@H](NC(=O)NC(=O)CCCc2ccc3c(c2)CCCC3)[C@H](OC(C)=O)[C@@H](OC(C)=O)[C@@H]1OC(C)=O` [Compound 6b, N-4-(5,6,7,8-Tetrahydronaphthalen-2-yl)butanoyl-N′-(2,3,4,6-tetra-O-acetyl-β-D-glucopyranosyl)-urea], for which the IC50 in experiment [1] amounted to 78 µM; in experiment [2], 38 ± 10 µM; in experiment [3], 66 ± 12 µM.

`Sc1ncnc2nc[nH]c12` [6-Mercaptopurine, reference compound]: the IC50 in experiment [1] stood at 2.8 ± 1.1 µM; in experiment [2], 2.8 ± 1.3 µM; in experiment [3] it was 1.1 ± 0.1 µM.

What is called IC50 is the concentration that gives 50% inhibition.

Source of the values: PMC7079967 (Medicinal Chemistry Research, 2016).
